We go through one molecule from ChEMBL document CHEMBL4368873, “Novel O-methyl goniofufurone and 7-epi-goniofufurone derivatives: synthesis, in vitro cytotoxicity and SAR analysis” (Medchemcomm, 2018).

As usually defined, the IC50 is the concentration needed to halve the response being measured.

Assay [1] has as its system K562. Description: Cytotoxicity against human K562 cells assessed as inhibition of cell growth after 72 hrs by MTT assay. The class given is functional, cell-based. The note with it: K562, 72 h. In general terms: Tetrazolium dyes change colour on reduction, which living cells bring about.
For assay [2], the system named is HL-60. Description: Cytotoxicity against human HL60 cells assessed as inhibition of cell growth after 72 hrs by MTT assay. The class given is functional, cell-based. The note with it: HL-60, 72 h. In a few lines: (§1)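 Exponentially growing cells were exposed 72 h to compounds diluted from a 10 mM DMSO stock into serum-free medium. Growth was read by colorimetric MTT. Leukaemia/lymphoma lines (K562, HL-60, Jurkat, Raji) were grown in RPMI 1640; MCF-7, MDA-MB 231, HeLa, A549 and normal MRC-5 fibroblasts in DMEM; 37 °C, 5% CO2.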

The test system of assay [3] is Jurkat. Briefly: Cytotoxicity against human Jurkat cells assessed as inhibition of cell growth after 72 hrs by MTT assay. The class given is functional, cell-based. In a few lines: as §1
Assay [4] deals with Raji. Description: Cytotoxicity against human Raji cells assessed as inhibition of cell growth after 72 hrs by MTT assay. The class given is functional, cell-based.
The subject of assay [5] is MCF7. Description: Cytotoxicity against human MCF7 cells assessed as inhibition of cell growth after 72 hrs by MTT assay. The class given is functional, cell-based. The note with it: MCF7, 72 h. In a few lines:
as §1

Assay [6] concerns MDA-MB-231. Briefly: Cytotoxicity against human MDA-MB-231 cells assessed as inhibition of cell growth after 72 hrs by MTT assay. The note with it: MDA-MB-231, 72 h. The class given is functional, cell-based.
Assay [7] concerns HeLa. Description: Cytotoxicity against human HeLa cells assessed as inhibition of cell growth after 72 hrs by MTT assay. The class given is functional, cell-based.
The subject of assay [8] is A549. Description: Cytotoxicity against human A549 cells assessed as inhibition of cell growth after 72 hrs by MTT assay. The class given is functional, cell-based. The note with it: A549, 72 h.
The test system of assay [9] is MRC5. Description: Cytotoxicity against human MRC5 cells assessed as inhibition of cell growth after 72 hrs by MTT assay. The class given is cell-based. To be noted: MRC5, 72 h.
The subject of assay [10] is MDA-MB-231. Description: Potency index, ratio of doxorubicin IC50 to test compound IC50 for human MDA-MB-231 cells. The class given is functional.
Assay [11] deals with A549. Briefly: Potency index, ratio of doxorubicin IC50 to test compound IC50 for human A549 cells. The class given is functional.
Assay [12] deals with K562. Briefly: Cell cycle arrest in human K562 cells assessed as accumulation at sub-G1 phase at IC50 after 72 hrs by propidium iodide staining based flow cytometry (reference value: 1.84%). The class given is functional. (A flow cytometer gives signals particle by particle.)
Assay [13] relates to K562. Description: Cell cycle arrest in human K562 cells assessed as accumulation at G0/G1 phase at IC50 after 72 hrs by propidium iodide staining based flow cytometry (reference value: 47.51%). The class given is functional.
The test system of assay [14] is K562. Description: Cell cycle arrest in human K562 cells assessed as accumulation at S phase at IC50 after 72 hrs by propidium iodide staining based flow cytometry (reference value: 26.52%). The class given is functional.
Assay [15] concerns K562. Description: Cell cycle arrest in human K562 cells assessed as accumulation at G2/M phase at IC50 after 72 hrs by propidium iodide staining based flow cytometry (reference value: 24.13%). The class given is functional.
For assay [16], the system named is K562. Description: Induction of apoptosis in human K562 cells assessed as apoptotic cells at IC50 after 72 hrs by Annexin V-FITC/propidium iodide staining based flow cytometry relative to control. The class given is functional. In a few lines: (§2)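 K562 cells seeded at 5 × 10⁵ per well, treated 72 h at each compound's IC₅₀ level. Viability was checked by trypan blue exclusion. Viable cells were double-stained with Annexin V-FITC and propidium iodide and analysed by flow cytometry. Results are given as specific apoptosis or specific necrosis (%) relative to untreated cells.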

Assay [17] concerns K562. Description: Induction of apoptosis in human K562 cells assessed as necrotic cells at IC50 after 72 hrs by Annexin V-FITC/propidium iodide staining based flow cytometry relative to control. The class given is functional. In a few lines: as §2
The test system of assay [18] is K562. Description: Down regulation of Bcl-2 expression in human K562 cells at IC50 measured after 72 hrs by Western blot analysis. The class given is functional, cell-based. In general terms: A western blot detects proteins with antibodies after separation by electrophoresis.
Assay [19] has as its system K562. Briefly: Down regulation of Bax expression in human K562 cells at IC50 measured after 72 hrs by Western blot analysis. The class given is functional, cell-based.
Assay [20] deals with K562. Briefly: Up regulation of cleaved PARP expression in human K562 cells at IC50 measured after 72 hrs by Western blot analysis. The class given is functional, cell-based.

Calls of active or inactive are those of the source. The rule behind the calls is not given here. A value given as a limit tells only on which side of the number the result lay.

As to `CO[C@H](c1ccccc1)[C@H]1O[C@@H]2CC(=O)O[C@@H]2[C@H]1O`, the half-inhibitory concentration (IC50) in assay [1] is 7.95 µM; in [2], 2.96 µM; in [3] it was 15.6 µM; in assay [4] it was 15.6 µM; in assay [5], more than 100 µM; in assay [6] it was 0.064 µM. For the same molecule, the 50% inhibitory concentration (IC50) in assay [7] is 5.64 µM; in assay [8] it was 2.64 µM; in assay [9] it was more than 100 µM. Further, the “Ratio IC50” value in assay [10] came out at 1.5; in [11] it was 2. The Activity in [12] is 2.4%; in assay [13] it was 52.09%; in [14], 20.61%; in [15], 24.89%; in assay [16], -0.27%; in [17], -0.5%. In addition, the outcome in assay [18], in assay [19] and in assay [20] was Active.
